Test results: ChEMBL document CHEMBL1649125, “Efficacy of the novel diamidine compound 2,5-Bis(4-amidinophenyl)- furan-bis-O-Methlylamidoxime (Pafuramidine, DB289) against Trypanosoma brucei rhodesiense infection in vervet monkeys after oral administration” (2009)
Activity calls are given as the source filed them. The calls are words filed in the database; no cut-off is given here.

Columns and labels:
[1] = test system: Trypanosoma brucei rhodesiense; assay: Antitrypanosomal activity against Trypanosoma brucei rhodesiense infected in vervet monkey assessed as change in packed cell volume at 10 mg/kg, po administered on day 14 post infection for 5 days measured on day 28 post treatment; type: functional
[2] = test system: Trypanosoma brucei rhodesiense; assay: Antitrypanosomal activity against Trypanosoma brucei rhodesiense infected in vervet monkey 478 assessed as cure from infection at 10 mg/kg, po administered on day 14 post infection for 5 days
[3] = test system: Trypanosoma brucei rhodesiense; assay: Antimicrobial activity against Trypanosoma brucei rhodesiense infected in vervet monkeys assessed as cure from infection at 10 mg/kg, po administered on day 7 post infection for 5 days; type: functional, organism-based; design: dose 10 mg/kg
Method in brief: (§1)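 Vervet monkeys (n=3 per group), infected with T. b. rhodesiense KETRI 2537. Dosed by oral gavage with a suspension once daily for 5 consecutive days from day 7 p.i. Cure meant no trypanosomes over 180 days p.t. in blood (wet film, HCT) or CSF (hemocytometer, centrifugation), with mouse subinoculation of negative samples.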

[4] = test system: Trypanosoma brucei rhodesiense; assay: Antitrypanosomal activity against Trypanosoma brucei rhodesiense infected in vervet monkey 411 assessed as cure from infection at 3 mg/kg, po administered on day 7 post infection for 5 days; type: functional, organism-based; design: dose 3 mg/kg; method in brief: as §1
[5] = test system: Trypanosoma brucei rhodesiense; assay: Antitrypanosomal activity against Trypanosoma brucei rhodesiense infected in vervet monkey 501 assessed as time to detect CSF parasitosis at 10 mg/kg, po administered on day 28 post infection for 10 days measured after 7 to 14 days; type: functional, organism-based; design: dose 10 mg/kg
Method in brief: (§2)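 Trypanosomes and white cells in free-flowing CSF were counted by hemocytometer. Negative CSF was centrifuged and re-examined. Samples still negative were inoculated at 0.2 ml intraperitoneally into two mice each. Drug was given once daily by oral gavage: 5 days from day 7 p.i., or 10 days from day 28 p.i.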

[6] = test system: Trypanosoma brucei rhodesiense; assay: Antitrypanosomal activity against Trypanosoma brucei rhodesiense infected in vervet monkey 486 assessed as cure from infection at 10 mg/kg, po administered on day 7 post infection for 5 days; type: functional, organism-based; design: dose 10 mg/kg; method in brief: as §1
[7] = test system: Trypanosoma brucei rhodesiense; assay: Antitrypanosomal activity against Trypanosoma brucei rhodesiense infected in vervet monkey 463 assessed as time to detect parasitemia at 1 mg/kg, po administered on day 7 post infection for 5 days; type: functional
Method in brief: (§3)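 Parasitemia was monitored from 3 days p.i. in ear-prick or inguinal venous blood. Methods were wet-film microscopy (detection limit 10^5 trypanosomes/ml) and hematocrit centrifugation technique (detection limit 10^3 trypanosomes/ml). Drug was given once daily by oral gavage: 5 days from day 7 p.i., or 10 days from day 28 p.i.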

[8] = test system: Trypanosoma brucei rhodesiense; assay: Antitrypanosomal activity against Trypanosoma brucei rhodesiense infected in vervet monkey assessed as body weight change at 10 mg/kg, po administered on day 7 post infection for 5 days; type: functional
Method in brief: (§4)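 Body weight change is given as percent of the mean preinfection weight (n=3 per group). It was recorded at day 0 p.t., day 28 p.t. and end point. Oral gavage was once daily: 5 days from day 7 p.i., or 10 days from day 28 p.i.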

[9] = test system: Trypanosoma brucei rhodesiense; assay: Antitrypanosomal activity against Trypanosoma brucei rhodesiense infected in vervet monkey 482 assessed as time to detect parasitemia at 3 mg/kg, po administered on day 7 post infection for 5 days; type: functional; method in brief: as §3
[10] = test system: Trypanosoma brucei rhodesiense; assay: Antitrypanosomal activity against Trypanosoma brucei rhodesiense infected in vervet monkey 484 assessed as time to detect CSF parasitosis at 1 mg/kg, po administered on day 7 post infection for 5 days measured after 7 to 14 days; type: functional; method in brief: as §2
[11] = test system: Trypanosoma brucei rhodesiense; assay: Antitrypanosomal activity against Trypanosoma brucei rhodesiense infected in vervet monkey 482 assessed as time to detect CSF parasitosis at 3 mg/kg, po administered on day 7 post infection for 5 days measured after 14 to 21 days by microscopy; type: functional; method in brief: as §2
[12] = test system: Trypanosoma brucei rhodesiense; assay: Antitrypanosomal activity against Trypanosoma brucei rhodesiense infected in vervet monkey 501 assessed as time to detect parasitemia in wet films of blood at 10 mg/kg, po administered on day 28 post infection for 10 days by hematocrit centrifugation technique; type: functional; method in brief: as §3
[13] = test system: Trypanosoma brucei rhodesiense; assay: Antitrypanosomal activity against Trypanosoma brucei rhodesiense infected in vervet monkey 471 assessed as time to detect CSF parasitosis at 10 mg/kg, po administered on day 14 post infection for 5 days measured after 14 to 21 days by microscopy; type: functional, organism-based; design: dose 10 mg/kg
[14] = test system: Trypanosoma brucei rhodesiense; assay: Antitrypanosomal activity against Trypanosoma brucei rhodesiense infected in vervet monkey 471 assessed as time to detect CSF parasitosis at 10 mg/kg, po administered on day 14 post infection for 5 days measured after 7 to 14 days; type: functional, organism-based; design: dose 10 mg/kg
[15] = test system: Trypanosoma brucei rhodesiense; assay: Antitrypanosomal activity against Trypanosoma brucei rhodesiense infected in vervet monkey assessed as body weight change at 10 mg/kg, po administered on day 28 post infection for 10 days; type: functional; method in brief: as §4
[16] = test system: Trypanosoma brucei rhodesiense; assay: Antimicrobial activity against Trypanosoma brucei rhodesiense infected in vervet monkeys assessed as cure from infection at 3 mg/kg, po administered on day 7 post infection for 5 days; type: functional, organism-based; design: dose 3 mg/kg; method in brief: as §1
[17] = test system: Trypanosoma brucei rhodesiense; assay: Antitrypanosomal activity against Trypanosoma brucei rhodesiense infected in vervet monkey 463 assessed as time to detect CSF parasitosis at 1 mg/kg, po administered on day 7 post infection for 5 days measured after 14 to 21 days by microscopy; type: functional, organism-based; design: dose 1 mg/kg; method in brief: as §2
[18] = test system: Trypanosoma brucei rhodesiense; assay: Antitrypanosomal activity against Trypanosoma brucei rhodesiense infected in vervet monkey 485 assessed as time to detect CSF parasitosis at 1 mg/kg, po administered on day 7 post infection for 5 days measured after 14 to 21 days by microscopy; type: functional; method in brief: as §2
[19] = test system: Trypanosoma brucei rhodesiense; assay: Antitrypanosomal activity against Trypanosoma brucei rhodesiense infected in vervet monkey assessed as body weight change at 10 mg/kg, po administered on day 14 post infection for 5 days measured on day 28 post treatment; type: functional
[20] = test system: Trypanosoma brucei rhodesiense; assay: Antitrypanosomal activity against Trypanosoma brucei rhodesiense infected in vervet monkey assessed as change in packed cell volume at 10 mg/kg, po administered on day 28 post infection for 10 days; type: functional
Method in brief: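 Three vervet monkeys were infected intravenously with T. b. rhodesiense KETRI 2537 and treated in late-stage disease. From day 28 p.i., a drug suspension was given by oral gavage once daily for 10 consecutive days. PCV was reported as % change from the mean preinfection value at day 0 p.t., day 28 p.t. and endpoint. Monitoring continued up to 180 days p.t.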

[21] = test system: Trypanosoma brucei rhodesiense; assay: Antitrypanosomal activity against Trypanosoma brucei rhodesiense infected in vervet monkey 463 assessed as time to detect parasitemia in wet films of blood at 1 mg/kg, po administered on day 7 post infection for 5 days by hematocrit centrifugation technique; type: functional; method in brief: as §3
[22] = test system: Trypanosoma brucei rhodesiense; assay: Antitrypanosomal activity against Trypanosoma brucei rhodesiense infected in vervet monkey 484 assessed as time to detect CSF parasitosis at 1 mg/kg, po administered on day 7 post infection for 5 days measured after 14 to 21 days by microscopy; type: functional; method in brief: as §2
[23] = test system: Trypanosoma brucei rhodesiense; assay: Antitrypanosomal activity against Trypanosoma brucei rhodesiense infected in vervet monkey assessed as change in packed cell volume at 3 mg/kg, po administered on day 7 post infection for 5 days measured on day 28 post treatment; type: functional
Method in brief: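 Vervet monkeys, three per group, were infected intravenously with T. b. rhodesiense KETRI 2537. From day 7 p.i., a drug suspension was given by oral gavage once daily for 5 consecutive days. Packed cell volume was expressed as % change from the group's mean preinfection value. PCV was read at day 0 p.t., day 28 p.t. and endpoint, with follow-up to 180 days p.t.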

[24] = test system: Trypanosoma brucei rhodesiense; assay: Antitrypanosomal activity against Trypanosoma brucei rhodesiense infected in vervet monkey 484 assessed as time to detect parasitemia at 1 mg/kg, po administered on day 7 post infection for 5 days; type: functional, organism-based; design: dose 1 mg/kg; method in brief: as §3
[25] = test system: Trypanosoma brucei rhodesiense; assay: Antitrypanosomal activity against Trypanosoma brucei rhodesiense infected in vervet monkey 468 assessed as cure from infection at 10 mg/kg, po administered on day 7 post infection for 5 days; type: functional, organism-based; design: dose 10 mg/kg; method in brief: as §1

## CONC(=N)c1ccc(-c2ccc(-c3ccc(C(=N)NOC)cc3)o2)cc1 [PAFURAMIDINE]
[1]
  Activity: -13.5%
[2]
  Time: Active
[3]
  Activity: Active
[4]
  Time: Active
[5]
  Time: inactive
[6]
  Time: Active
[7]
  Time: 7 days
[8]
  Activity: -6.3%
[9]
  Time: 55 days
[10]
  Time: 7 days
[11]
  Time: 21 days
[12]
  Time: 73 days
[13]
  Time: inactive
[14]
  Time: inactive
[15]
  Activity: -10.5%
[16]
  Activity: Active
[17]
  Time: inactive
[18]
  Time: 21 days
[19]
  Activity: -5.2%
[20]
  Activity: -41.3%
[21]
  Time: 9 days
[22]
  Time: 14 days
[23]
  Activity: -2.9%
[24]
  Time: inactive
[25]
  Time: Active
